Compounds with a hit are over-represented: about 2% of the library has one in this group of screens.
dFosB act: activators of mouse delta FosB homodimer. 0.99% of 340,000 active. AID 493131. activation, % at 25 µM. purified delta FosB, TAMRA-CDK5 oligo fluorescence polarization; percent of positive-control signal above neutral wells;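 active = mean activation above about 17%, with every replicate also reaching it, limit read from the data, passing the limit was not always enough; inconclusive = only one of the two conditions met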
Target sequence (P13346 whole entry, looked up): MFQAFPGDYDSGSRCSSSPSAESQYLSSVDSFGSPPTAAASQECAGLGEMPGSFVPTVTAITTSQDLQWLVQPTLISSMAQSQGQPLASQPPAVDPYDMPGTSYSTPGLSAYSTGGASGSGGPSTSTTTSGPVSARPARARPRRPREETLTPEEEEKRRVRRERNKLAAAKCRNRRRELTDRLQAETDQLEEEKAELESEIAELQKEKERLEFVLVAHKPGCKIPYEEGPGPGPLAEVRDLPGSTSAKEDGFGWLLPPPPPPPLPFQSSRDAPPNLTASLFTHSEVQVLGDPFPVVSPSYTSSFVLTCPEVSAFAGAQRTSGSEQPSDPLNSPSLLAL
CDK5 inh: inhibitors of human CDK5/p35 kinase; Q00535+Q15078; Recombinant CDK5/p35, ADP-Glo luminescence, 60 min; inhibition, % at 10 µM; 0.01% of 330,000 active; AID 488839;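 active = highest replicate inhibition of at least 50% and at least 75% of replicates reaching 50%; inconclusive = only one of the two criteria met; inactive = both criteria failed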;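 also: plate controls were DMSO neutral control for no effect and GW8510 at 10 µM for full effect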
CAL PDZ FP-1: blocks peptide binding to the human CAL PDZ domain | 0.92% of 300,000 active | Q9HD26 | inhibition, % at 24.9 µM | purified CAL PDZ, TMR-peptide fluorescence polarization, 1 h;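 active = mean inhibition of at least 30% with at least half of replicates also reaching 30%; inconclusive = no clear call, values can overlap the other calls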;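 also: 0% = DMSO neutral control and 100% = excess unlabeled competitor peptide PRC23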
CAL PDZ FP-2: blocks peptide binding to human CAL PDZ domain; 0.02% of 330,000 active; Q9HD26; inhibition, % at 20 µM; purified CAL PDZ, TMR-peptide fluorescence polarization, 1 h;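 active = highest replicate inhibition of at least 40%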;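 also: plate controls were DMSO neutral control wells for no effect and unlabeled competitor peptide control wells for full effect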
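Material: tagged CAL PDZ protein CerCALP, purified; buffer or medium: sodium phosphate/NaCl buffer pH 7.4 with TCEP, IgG, Thesit; also added: fluorescent TMR peptide probe; schedule: 1 h incubation at room temperature before polarization reading; technique: fluorescence polarization from S- and P-plane intensities, G-factor corrected; control set: unlabelled peptide and DMSO controls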
C2C12 statin: suppression of simvastatin myotoxicity; C2C12 myotubes + simvastatin, ATP luminescence, 48 h; scaled: DMSO 0, geranylgeraniol control 100; 0.78% of 330,000 active; rescue of ATP level, % at 7.49 µM;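 active = mean ATP rescue above about 67%, or every replicate alone reaching that limit, limit read from the data, passing the limit was not always enough; inconclusive = no clear call, values can overlap the other calls; inactive = mean under the limit and some replicate under it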;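 also: myotubes were challenged with 10 µM simvastatin during compound exposure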
S100A4 inh HTS: blocks human S100A4 binding to myosin IIA peptide. S100A4/TAMRA-MyoIIA peptide fluorescence polarization. inhibition, % at 10.7 µM. 0.14% of 360,000 active;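 active = mean inhibition of at least 70% across replicates, with every replicate also reaching that level; inconclusive = mean inhibition reaches 70% but some replicates fall short; inactive = mean inhibition below 70%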
Target sequence (P26447 whole entry, looked up): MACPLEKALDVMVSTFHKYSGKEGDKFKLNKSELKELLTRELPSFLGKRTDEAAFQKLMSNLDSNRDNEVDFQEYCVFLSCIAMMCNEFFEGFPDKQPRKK
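assay system = human S100A4 monomer with TAMRA-labelled myosin IIA peptide | also added = labelled myosin peptide probe, 5 nM | incubation = 5 min between mix addition and reading | control set = DMSO and TFP controls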
* hit, by the source's call; ? = inconclusive; / = no result shown; + = active, no number.

SMILES	dFosB act	CDK5 inh	CAL PDZ FP-1	CAL PDZ FP-2	C2C12 statin	S100A4 inh HTS
COc1ccc(CCNC(=O)c2coc3ccccc3c2=O)cc1	6	0	-3	-2	10	-6
OC(CC1CC12c1ccccc1-c1ncccc12)(c1ccccc1)c1ccccc1 (stereo unspecified)	-13	0	-2	-1	-5	/
Cc1ccc(NC(=O)CCN2C(=O)c3cccc4cccc(c34)C2=O)cc1	6	1	-3	1	/	3
COCCn1c(SCC(=O)Nc2sc(C)c(C)c2C#N)nnc1-c1ccc(OC)cc1	-6	-2	-3	0	4	/
O=C(NCc1csc(-c2cccs2)n1)Nc1ccc(F)cc1F	13	3	12	0	/	-1
CN(CCNC(=O)c1c[nH]c2c1ccc1ccccc12)CCNC(=O)c1c[nH]c2c1ccc1ccccc12	44*	-1	0	-3	/	6
COc1ccc(Cl)cc1-c1cc(C(=O)Nc2ccccc2)[nH]n1	/	/	/	/	-21	-5
O=C(NCc1ccco1)C(c1ccccc1)N(C(=O)Cc1cccs1)c1ccccc1 (stereo unspecified)	-8	0	2	-2	125*	/
COc1cc(/C=C2/SC(=O)NC2=O)ccc1OC(=O)c1ccco1	68*	1	5	-1	-21	-1
O=C(NC1CCCC1)C(c1ccc(F)cc1)N(C(=O)Cc1cccs1)c1ccc2c(c1)OCCO2 (stereo unspecified)	-6	2	-6	-1	26	/
NC(=O)c1cc(-c2ccccc2)nc(N2CCOCC2)n1	-24	-2	6	-1	86*	/
Cc1cc(C(=O)COC(=O)CN=C2NS(=O)(=O)c3ccccc32)c(C)n1CCc1ccc(Cl)cc1	-4	1	0	0	112*	-1
CCOC(=O)Cn1c2ccccc2c2nc3ccccc3nc21	-11	1	42*	0	2	/
CN(CC(=O)Nc1cccc(F)c1)C(=O)c1cn(-c2ccccc2)nc1-c1ccc(Cl)cc1	-17	-1	/	1	-30	-1
CCOC(=O)CC(=O)Nc1nnc(C(C)C)s1	-8	0	38*	-1	7	/
N#CC12COC3(CCCCC3C1(C#N)C#N)OC2=N (stereo unspecified)	-58	0	-2	0	/	79*
O=C(CSc1nnc(N2CCCC2)n1-c1ccccc1Cl)N1CCN(c2ccccn2)CC1	1	0	40*	0	-2	-10
Cc1ccc2[nH]c(=O)c(COC(=O)C3CCCCC3)cc2c1	-4	-1	+	0	/	-5
CC(C)NC(=O)CC(=O)N/N=C/c1c(F)cccc1Cl	1	-1	1	0	3	-1
CO[C@H]1CN(C)C(=O)c2ccc(NS(=O)(=O)c3ccccc3)cc2OC[C@@H](C)N(Cc2cccnc2)C[C@@H]1C	/	/	/	/	-10	8
CC(C)(C(=O)Nc1nccs1)c1ccccc1	-5	1	66*	16	/	-2
CC(=O)C1=C(C)Nc2ncnn2C1c1ccccc1Cl (stereo unspecified)	-2	0	-5	-1	-15	-2
CCCCSC(=O)Nc1ccccc1	2	1	-2	-1	18	/
Cc1noc(C)c1NC(=O)N(C)C[C@H]1Oc2ccc(NS(=O)(=O)c3ccc(Cl)cc3)cc2C(=O)N([C@H](C)CO)C[C@@H]1C	/	/	/	/	9	3
COc1ccc(-c2ccc(SCC(=O)c3ccccc3)nn2)cc1OC	-35	1	71*	-9	/	1
SMILES	dFosB act	CDK5 inh	CAL PDZ FP-1	CAL PDZ FP-2	C2C12 statin	S100A4 inh HTS
Cc1csc(NC(=O)c2ccc(C)c([N+](=O)[O-])c2)n1	0	1	-3	0	/	/
Cc1ccc(S(=O)(=O)Nc2ccc3c(c2)CC(=O)N([C@@H](C)CO)C[C@@H](C)[C@H](CN(C)S(=O)(=O)c2ccc(C)cc2)O3)cc1	/	/	/	/	95*	1
CC1CN(CCCCOc2ccc(C(C)C)cc2)CC(C)O1 (stereo unspecified)	-7	-3	2	-2	-7	/
COc1ccc(C(=O)NCC(=O)N2CCC(C)CC2)cc1OC	5	-1	7	-2	90*	/
COc1cccc(NC(=O)c2cccc(OC)c2OC)c1	1	-2	/	-1	116*	/
CC(=O)c1cccc(NC(=O)Nc2cccnc2)c1	-13	2	-5	-2	81*	/
COc1cc(OC)cc(-c2c(C#Cc3ccsc3)c3cc(-c4cccc5[nH]ccc45)ccc3n2C)c1	18*	0	1	0	-14	-2
NC1=NC[C@@H](Cc2ccc(O)cc2)N1CCc1cccc(F)c1	-10	-4	0	0	-6	1
COc1cc2c(cc1NC(=S)NC(=O)c1c(OC)cccc1OC)oc1ccccc12	10	1	1	-2	/	3
O=C(COC(=O)C(CO)NS(=O)(=O)c1ccc(Br)cc1)Nc1ccc2c(c1)OCCO2 (stereo unspecified)	0	-1	47*	0	-2	-4
COc1ccc(-c2nn(CCC#N)cc2C=C(C#N)C#N)cc1	-11	1	62*	-2	1	0
COc1ccc(NC(=O)N(C)C[C@H]2Oc3c(NS(=O)(=O)c4cccs4)cccc3C(=O)N([C@H](C)CO)C[C@@H]2C)cc1	-1	-1	11	1	-8	-32
Cc1nc(=O)c(-c2ccccc2)c(C)n1CCCCCC(=O)O	-1	2	-3	-2	-3	/
Cc1ccc(C(=O)Nc2cccc(S(=O)(=O)N3CCCCC3)c2)cc1[N+](=O)[O-]	5	-2	-4	0	-1	-1
CCOC(=O)C1CCN(c2ccc(Cl)nn2)CC1	-1	-1	-1	-2	/	-6
C=CCn1c(CCCNC(=O)C(C)(C)C)nc2ccccc21	12	-2	/	-1	20	-3
Cc1ccc(Nc2nc(NCc3ccco3)c3ccccc3n2)cc1	58*	-1	3	-1	-52	1
[O-][n+]1cccc2cccc(O)c21	3	-1	49*	0	5	-2
Cc1noc(C)c1NC(=O)N(C)C[C@H]1OCCCC[C@H](C)Oc2ccc(NS(=O)(=O)c3ccc(F)cc3)cc2C(=O)N([C@H](C)CO)C[C@@H]1C	/	/	/	/	-9	134*
C[C@@H]1CN([C@H](C)CO)C(=O)Cc2cc(NC(=O)CCCCCC(=O)Nc3ccccc3N)ccc2O[C@H]1CN(C)Cc1ccc(Cl)c(Cl)c1	/	/	/	/	/	-6
CCC(=O)N(C)C[C@H]1Oc2ncc(-c3ccc(C(=O)N(C)C)cc3)cc2C(=O)N([C@@H](C)CO)C[C@@H]1C	/	/	/	/	-2	1
O/N=C1/CC/C(=N\O)c2nn(-c3ccccc3)nc21	-3	2	2	0	0	/

Screening data deposited in PubChem by Broad Institute.
